Assay outcomes (PubChem)
This is a sample that favours compounds with a hit; in the whole collection about 3.6% have one here.
HSF-1 act – increases HSF-1 driven luciferase reporter signal. NIH3T3-HGL HSF-1 luciferase reporter, MG132, 8 h; 100% = twice DMSO control signal. activation, % at 9 µM. hit rate 1.7% among 300,000. AID 504408;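 active means mean replicate activation of at least 50% with a set share of replicates each reaching 50%; inconclusive means only one of those two conditions met; inactive means mean below 50% and too few replicates reaching it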;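 further: 0% = median of the neutral control wells and 100% = twice that signal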
Wnt bcat act – activators of Wnt/beta-catenin signaling | Wnt/beta-catenin reporter cell assay, activator, plate reader | activation, % at 9.35 µM | hit rate 1.2% among 300,000 | AID 743398; in the data active means activation above about 30%, passing the limit was not always enough; inconclusive means no clear call, values can overlap the other calls;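 further: 0% = neutral control wells and 100% = positive control wells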
SR-BI DiI-HDL act – activators of SR-BI mediated HDL lipid uptake; CHO ldlA[mSR-BI] cells, DiI-HDL uptake fluorescence, 3 h; 100 = double the neutral-control signal; activation, % at 12.5 µM; hit rate 0.096% among 320,000;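 active means mean replicate activation of at least 60% and every replicate at or above 60%; inconclusive means mean or all-replicate condition met, but not both; inactive means mean below 60% and not all replicates reaching 60%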;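 further: 0% = median plate neutral-control signal and 100% = twice that signal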
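Test system: SR-BI-overexpressing, LDLR-lacking CHO cells; Also added: labelled HDL, 10 µg/mL; Measured by: bottom-read cell fluorescence after medium removal, ex 550/em 595 nm; Timing: 3 h uptake period with compound, 37 °C; Buffer or medium: F12, 0.5% BSA, 25 mM HEPES; Doses: single compound concentration, delivered by pin transfer.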
SR-BI HDL uptake – mouse SR-BI HDL lipid transfer inhibition | AID 488896 | Q61009 | inhibition, % at 12.5 µM | ldlA[mSR-BI] CHO cells, DiI-HDL uptake fluorescence, 3 h | hit rate 0.96% among 320,000;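 active means mean replicate inhibition of at least 70% and a set share of replicates each scoring 70 or more; inconclusive means meets just one of the two criteria; inactive means fails both criteria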;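 further: 0% = median of neutral control wells and 100% = median of positive control wells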
Target sequence (Q61009 whole entry, looked up): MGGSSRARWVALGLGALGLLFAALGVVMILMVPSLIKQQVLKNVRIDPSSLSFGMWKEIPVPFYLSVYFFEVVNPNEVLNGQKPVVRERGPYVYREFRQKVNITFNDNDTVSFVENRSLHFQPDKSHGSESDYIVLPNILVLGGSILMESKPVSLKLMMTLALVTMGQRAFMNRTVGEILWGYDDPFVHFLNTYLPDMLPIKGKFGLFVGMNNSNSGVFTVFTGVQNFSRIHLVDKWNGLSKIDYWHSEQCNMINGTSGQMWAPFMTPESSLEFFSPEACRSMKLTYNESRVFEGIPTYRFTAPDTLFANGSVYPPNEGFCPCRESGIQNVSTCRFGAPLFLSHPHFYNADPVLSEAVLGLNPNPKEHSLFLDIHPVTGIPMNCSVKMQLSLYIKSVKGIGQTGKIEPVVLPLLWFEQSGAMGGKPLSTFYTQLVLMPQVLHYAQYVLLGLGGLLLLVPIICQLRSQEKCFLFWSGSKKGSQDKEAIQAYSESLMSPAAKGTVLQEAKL
MITF act – increases MITF-driven TRPM1 promoter luciferase signal | activation, % at 12.5 µM | SK-MEL-5 TRPM1-promoter luciferase, 24 h; % of positive control, neutral wells = 0 | hit rate 0.75% among 300,000;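 active means mean activation of at least 80% with every replicate also reaching 80%; inconclusive means mean reaches 80% but some replicate falls short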;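 further: 0% = neutral control wells and 100% = parthenolide positive control wells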
* = called active by the depositor.

For CC1CCN(C(=O)CNC(=O)c2ccc(Br)o2)CC1 the results were Wnt bcat act 38*, SR-BI DiI-HDL act -5, SR-BI HDL uptake 5 and MITF act 71.
For Cc1cc(C)n2nc(SCN3C(=O)c4ccccc4C3=O)nc2n1 the results were HSF-1 act 5, Wnt bcat act -4, SR-BI DiI-HDL act 15, SR-BI HDL uptake -15 and MITF act 84*.
`COc1cccc(NC(=O)C(OC(=O)/C=C/c2ccc3c(c2)OCO3)c2ccccc2)c1` (stereo not given) gave HSF-1 act 54*, SR-BI DiI-HDL act 23 and SR-BI HDL uptake -23.
COc1ccc(NC(=O)CC2C(=O)N(C)C(=S)N2Cc2ccc3c(c2)OCO3)cc1 (stereo not given) was read as HSF-1 act 10, Wnt bcat act 35*, SR-BI DiI-HDL act 33, SR-BI HDL uptake -33 and MITF act 3.
`Cc1cc(C(=O)CN2C(=O)NC3(CCCCC3)C2=O)c(C)n1Cc1ccc2c(c1)OCO2` gave HSF-1 act 28, SR-BI DiI-HDL act 4, SR-BI HDL uptake -4 and MITF act 32.
`N#Cc1c(NC(=O)CN2CCN(C(=O)c3ccco3)CC2)sc2c1CCCCC2` gave HSF-1 act 20, Wnt bcat act 1, SR-BI DiI-HDL act -83, SR-BI HDL uptake 83* and MITF act -6.
Screening Cc1cc(C)cc(OC(=O)CCN2C(=O)c3ccccc3C2=O)c1 returned HSF-1 act -6, SR-BI DiI-HDL act -7, SR-BI HDL uptake 7 and MITF act 0.
CCOC(=O)CSc1nc2c(sc(=S)n2-c2ccccc2OC)c(=O)n1Cc1ccco1 was read as HSF-1 act 57*, SR-BI DiI-HDL act 14, SR-BI HDL uptake -14 and MITF act -1.
Screening Cc1ccc2c(c1)C(=NC1CCCCC1)c1cc3ccccc3nc1-2 returned HSF-1 act 60*, Wnt bcat act 20, SR-BI DiI-HDL act 4, SR-BI HDL uptake -4 and MITF act 2.
For CS(=O)(=O)c1nc(-c2ccccc2)cc(-c2ccccc2)c1C#N the results were HSF-1 act 167*, SR-BI DiI-HDL act 39, SR-BI HDL uptake -39 and MITF act -40.
COc1cc(OC)cc(C2=Cc3ccccc3C(CC(=O)c3ccco3)N2c2ccc(-c3ccc(C(N)=O)cc3)cc2)c1 (stereo not given) was read as Wnt bcat act 3.
`Cc1ccc(C)c(C(O)c2ncc(-c3ccccc3F)[nH]2)c1` (stereo not given) gave Wnt bcat act -1.
O=C(Nc1cccc(Cl)c1)C1CCCN(S(=O)(=O)c2ccc(F)cc2)C1 (stereo not given) was read as HSF-1 act 89*, SR-BI DiI-HDL act 20, SR-BI HDL uptake -20 and MITF act -12.
Screening COC(=O)C1C(=O)N(S(=O)(=O)c2ccc([N+](=O)[O-])cc2)c2ccccc21 (stereo not given) returned Wnt bcat act -2.
Screening COc1ccc(N/N=C(/Oc2ccc([N+](=O)[O-])cc2)C(C)=O)cc1 returned HSF-1 act 18, Wnt bcat act 1, SR-BI DiI-HDL act -17, SR-BI HDL uptake 17 and MITF act -7.
`CCC(C(=O)NC1CCCC1)n1c(-c2cc3ccccc3[nH]2)nc2ccccc21` (stereo not given) gave Wnt bcat act -2.
`C=COCCNC(=O)Nc1ccc(Cl)cc1Cl` gave HSF-1 act 16, SR-BI DiI-HDL act -72, SR-BI HDL uptake 72* and MITF act -2.
CCC(=O)Nc1ccc(-c2cc(-c3ccccc3)nc(-c3ccc(NC(=O)CC)cc3)n2)cc1 was read as HSF-1 act -27, Wnt bcat act -4, SR-BI DiI-HDL act 103*, SR-BI HDL uptake -103 and MITF act 7.
`O=C(CC(Nc1ccc(F)cc1)C(=O)OCC(=O)c1cccs1)c1ccccc1` (stereo not given) gave HSF-1 act 89*, Wnt bcat act -4, SR-BI DiI-HDL act 30, SR-BI HDL uptake -30 and MITF act 48.
`COc1ccc2nc(SCC(=O)NC3CCCC3)c(C)cc2c1` gave HSF-1 act 13, Wnt bcat act -3, SR-BI DiI-HDL act -6, SR-BI HDL uptake 6 and MITF act -25.
COc1cccc(/C(O)=C2/C(=O)C(=O)N(CCN(C)C)C2c2ccccn2)c1 (stereo not given) was read as HSF-1 act 1, SR-BI DiI-HDL act 16, SR-BI HDL uptake -16 and MITF act 8.
`C/C=C(/CCC1NCCc2c1[nH]c1ccccc21)[Si](C)(C)C` (stereo not given) gave Wnt bcat act -1, SR-BI DiI-HDL act -32 and SR-BI HDL uptake 32.
CC(Sc1nnc2ccccn12)C(=O)Nc1ccc(Cl)cn1 (stereo not given) was read as HSF-1 act 11, SR-BI DiI-HDL act -6, SR-BI HDL uptake 6 and MITF act -6.
CCc1nonc1NC(=O)c1oc2ccc(C)cc2c1C was read as HSF-1 act 16, Wnt bcat act 15, SR-BI DiI-HDL act 19, SR-BI HDL uptake -19 and MITF act 64.
Screening CCn1c(Cn2nnc(-c3ccccc3)n2)nnc1SCC(=O)Nc1cccc(C)c1C returned HSF-1 act 76*, SR-BI DiI-HDL act -76, SR-BI HDL uptake 76* and MITF act -4.
For CC(=O)c1ccc(Nc2nc(CN)cs2)cc1 the results were Wnt bcat act 2.
For Oc1cccc(Oc2ncc(C(F)(F)F)cc2Cl)c1 the results were HSF-1 act 18, Wnt bcat act 64*, SR-BI DiI-HDL act -4, SR-BI HDL uptake 4 and MITF act 15.
Screening CC(C)N1CCC(C)(C(=O)Nc2ccc(Cl)c(Cl)c2)C1 (stereo not given) returned Wnt bcat act -2.
Screening Cc1ccnc(NC(=O)c2ccc(S(=O)(=O)N3CCC(C)CC3)cc2)c1 returned HSF-1 act 9, Wnt bcat act 36*, SR-BI DiI-HDL act -11, SR-BI HDL uptake 11 and MITF act 97*.
CCN(CC(=O)Nc1ccccc1C(F)(F)F)CC(=O)c1[nH]c(C)c(C(C)=O)c1C was read as Wnt bcat act 5.
CCOC(=O)CNC(=O)CSc1ncnc2c1cnn2-c1ccc(OC)cc1 was read as HSF-1 act 15, SR-BI DiI-HDL act -5, SR-BI HDL uptake 5 and MITF act 5.
For Cc1ccc2c(c1)c(C)c(C)n2CC(O)Cn1nc(C)c(Br)c1C (stereo not given) the results were HSF-1 act 57*, SR-BI DiI-HDL act -34, SR-BI HDL uptake 34 and MITF act 1.
`O=C(Nc1c(-c2ccccc2)[nH][nH]c1=O)c1ccco1` gave Wnt bcat act 0.
For CCCCN1C(=O)/C(=C/C=C2\Oc3ccccc3N2CC)SC1=S the results were HSF-1 act -15, Wnt bcat act -2, SR-BI DiI-HDL act -89, SR-BI HDL uptake 89* and MITF act 13.
COc1ccc(-n2ncc3c(SCC(=O)OC(C)C)ncnc32)cc1 was read as Wnt bcat act -1.
Screening Cc1nn(-c2ccc(N3CCCCC3)nn2)c(C)c1CCC(=O)Nc1ccc(F)cc1 returned HSF-1 act 17, Wnt bcat act 16, SR-BI DiI-HDL act -49, SR-BI HDL uptake 49 and MITF act 79.
